Assay results from ChEMBL document CHEMBL1153793, “New pyridone, thioxopyridine, pyrazolopyridine and pyridine derivatives that modulate inflammatory mediators in stimulated RAW 264.7 murine macrophage” (Eur J Med Chem, 2009).
Active and inactive are the calls of the source. The rule behind the calls is not given here.

Columns and labels:
[1] = tested on: RAW264.7; assay: Effect on inflammatory mediators in LPS-stimulated mouse RAW264.7 cells assessed as nitrite accumulation at 20% IC50 after 24 hrs by Griess assay; format: functional
[2] = Hydroxyl radical scavenging activity assessed as trolox equivalents at 1 uM by ORAC assay; format: functional
Method in brief: (§1)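 β-Phycoerythrin fluorescence decay followed kinetically for 2 h at 37 °C with 1 µM compound, against peroxyl and hydroxyl radicals. One ORAC unit = net protection given by 1.0 µM Trolox.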

[3] = tested on: RAW264.7; assay: Effect on inflammatory mediators in mouse RAW264.7 cells assessed as PGE2 accumulation at 20% IC50 after 24 hrs by ELISA; format: functional
[4] = tested on: RAW264.7; assay: Effect on inflammatory mediators in mouse RAW264.7 cells assessed as COX-2 accumulation at 20% IC50 after 24 hrs by dot immunoblotting; format: functional
Method in brief: (§2)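 20 µg lysate protein dot-blotted, probed with anti-mouse COX-2 or 5-LO, detected by HRP/OPD and normalised to β-actin.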

[5] = tested on: RAW264.7; assay: Effect on inflammatory mediators in mouse RAW264.7 cells assessed as nitrite accumulation at 20% IC50 after 24 hrs by Griess assay; format: functional
[6] = tested on: RAW264.7; assay: Effect on inflammatory mediators in mouse RAW264.7 cells assessed as 5-LO accumulation at 20% IC50 after 24 hrs by dot immunoblotting; format: functional; method in brief: as §2
[7] = Peroxyl radical scavenging activity assessed as trolox equivalents at 1 uM by ORAC assay; method in brief: as §1
[8] = Antioxidant activity assessed as superoxide radical scavenging activity; format: functional
Method in brief: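 Non-cellular assay; superoxide generated by oxidation of 50 µM hypoxanthine with 12 mU xanthine oxidase. Scavenging followed as the rate of nitroblue tetrazolium reduction to formazan. SC50 taken from dose-dependent curves of serial dilutions; superoxide dismutase as standard inhibitor.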

[9] = tested on: RAW264.7; assay: Effect on inflammatory mediators in mouse RAW264.7 cells assessed as TNF-alpha accumulation at 20% IC50 after 24 hrs by ELISA; format: functional
[10] = tested on: RAW264.7; assay: Effect on inflammatory mediators in LPS-stimulated mouse RAW264.7 cells assessed as TNF-alpha accumulation at 20% IC50 after 24 hrs by ELISA; format: functional
[11] = tested on: RAW264.7; assay: Effect on inflammatory mediators in LPS-stimulated mouse RAW264.7 cells assessed as PGE2 accumulation at 20% IC50 after 24 hrs by ELISA; format: functional
[12] = tested on: RAW264.7; assay: Effect on inflammatory mediators in LPS-stimulated mouse RAW264.7 cells assessed as 5-LO accumulation at 20% IC50 after 24 hrs by dot immunoblotting; format: functional; method in brief: as §2
[13] = tested on: RAW264.7; assay: Cytotoxicity against mouse RAW264.7 cells assessed as cell viability after 24 hrs by MTT assay; format: cell-based; settings: RAW264.7, 24 h, in the assay text read “MTT assay” for “ultra gel clot assay”
Method in brief: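 RAW 264.7 macrophages (5×10^4 cells/well) exposed 24 h at 37 °C to a range of compound concentrations, then read by MTT reduction to formazan, solubilised in acidic isopropanol. Viability expressed as mean % of untreated cells (n = 4); 1000 U/ml M-CSF as positive control. IC50 derived.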

[14] = tested on: RAW264.7; assay: Effect on inflammatory mediators in LPS-stimulated mouse RAW264.7 cells assessed as COX-2 accumulation at 20% IC50 after 24 hrs by dot immunoblotting; format: functional; method in brief: as §2
[15] = tested on: RAW264.7; assay: Effect on mouse RAW264.7 cell function assessed as FITC-LPS binding to macrophage after 15 mins by fluorimetry; format: functional, cell-based
Method in brief: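 5×10^5 RAW 264.7 cells pre-incubated 15 min at 37 °C with compound in RPMI-1640 plus 10% FBS as the CD14/LBP source. FITC-LPS (200 ng/ml) then added for 1 h. After PBS wash, fluorescence read at ex 485/em 530 nm and median fluorescence intensity reported.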

[16] = tested on: RAW264.7; assay: Induction of phagocytosis in mouse RAW264.7 cells assessed as phagocytic activity against FITC-zymosan after 1 hr by fluorimetry; format: functional, cell-based
Method in brief: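 Cells at 1×10^5/well in phenol red-free RPMI-1640 rested 24 h, then given compound for 1 h. FITC-zymosan added for a further 1 h; cells washed three times and lysed with Triton X-100. Fluorescence read at 485/530 nm and expressed relative to untreated cells (100%).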

[17] = tested on: RAW264.7; assay: Effect on inflammatory mediators in mouse RAW264.7 cells assessed as 5-LO accumulation at 20 uM after 24 hrs by dot immunoblotting; format: functional
Method in brief: (§3)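 Cells treated 24 h with 20 µM compound, with or without LPS (1 µg/ml). 20 µg soluble lysate protein dot-blotted onto nitrocellulose and probed with rabbit anti-mouse COX-2 or 5-LO, HRP anti-rabbit secondary and OPD colour. Intensity normalised to β-actin dots; four repeats.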

[18] = tested on: RAW264.7; assay: Effect on inflammatory mediators in LPS-stimulated mouse RAW264.7 cells assessed as COX-2 accumulation at 20 uM after 24 hrs by dot immunoblotting; format: functional; method in brief: as §3
[19] = tested on: RAW264.7; assay: Effect on inflammatory mediators in mouse RAW264.7 cells assessed as COX-2 accumulation at 20 uM after 24 hrs by dot immunoblotting; format: functional; method in brief: as §3
[20] = tested on: RAW264.7; assay: Effect on inflammatory mediators in LPS-stimulated mouse RAW264.7 cells assessed as 5-LO accumulation at 20 uM after 24 hrs by dot immunoblotting; format: functional; method in brief: as §3
[21] = tested on: RAW264.7; assay: Effect on inflammatory mediators in LPS-stimulated mouse RAW264.7 cells assessed as PGE2 accumulation at 20 uM after 24 hrs by ELISA; format: functional
Method in brief: (§4)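 RAW 264.7 given 20 µM compound for 24 h, alone or together with LPS at 1 µg/ml. TNF-α and PGE2 in harvested supernatants quantified with commercial ELISA kits per manufacturer; four repeats, means reported.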

[22] = tested on: RAW264.7; assay: Effect on inflammatory mediators in mouse RAW264.7 cells assessed as nitrite accumulation at 20 uM after 24 hrs by Griess assay; format: functional
Method in brief: (§5)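 Cells in phenol red-free RPMI-1640 with 10% FBS treated 24 h with 20 µM compound, with or without LPS (1 µg/ml). Supernatant mixed 1:1 with Griess reagent for 10 min, A550 read against a sodium nitrite standard curve, then normalised to BCA protein.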

[23] = tested on: RAW264.7; assay: Effect on inflammatory mediators in mouse RAW264.7 cells assessed as TNF-alpha accumulation at 20 uM after 24 hrs by ELISA; format: functional; method in brief: as §4
[24] = tested on: RAW264.7; assay: Effect on inflammatory mediators in mouse RAW264.7 cells assessed as PGE2 accumulation at 20 uM after 24 hrs by ELISA; format: functional; method in brief: as §4
[25] = tested on: RAW264.7; assay: Effect on inflammatory mediators in LPS-stimulated mouse RAW264.7 cells assessed as TNF-alpha accumulation at 20 uM after 24 hrs by ELISA; format: functional; method in brief: as §4
[26] = tested on: RAW264.7; assay: Effect on inflammatory mediators in LPS-stimulated mouse RAW264.7 cells assessed as nitrite accumulation at 20 uM after 24 hrs by Griess assay; format: functional; method in brief: as §5

CCOC(=O)COc1nc(-c2ccc3c(c2)CCCC3)cc(-c2ccc(OC)c(OC)c2)c1C#N
Activity [1]: 388.4 nmol | Activity [2]: 2.47 | Activity [3]: 22.4 pg | Activity [4]: 27.5% | Activity [5]: 2.65 nmol | Activity [6]: 21.9% | Activity [7]: 2.01 | SC50 [8]: 55.7 µg/mL | Activity [9]: 66.57 pg | Activity [10]: 3945.11 pg | Activity [11]: 2954.2 pg | Activity [12]: 79.6% | IC50 [13]: 26.2 µM | Activity [14]: 68.7%

COc1ccc(-c2cc(-c3ccc4c(c3)CCCC4)[nH]c(=S)c2C#N)cc1OC
Activity [1]: 380.12 nmol | Activity [2]: 0.85 | Activity [3]: 28.66 pg | Activity [4]: 12.3% | Activity [5]: 8.58 nmol | Activity [6]: 18.3% | Activity [7]: 0.9 | SC50 [8]: 65.4 µg/mL | Activity [9]: 79.18 pg | Activity [10]: 4652.4 pg | Activity [11]: 3309.3 pg | Activity [12]: 85.4% | IC50 [13]: 29.4 µM | Activity [14]: 72.8%

CC(C)c1ccc(-c2cc(-c3ccc4c(c3)CCCC4)nc(OCC(=O)NN)c2C#N)cc1
Activity [1]: 596.4 nmol | Activity [2]: 0.99 | Activity [3]: 43.6 pg | Activity [4]: 63.1% | Activity [5]: 440.24 nmol | Activity [6]: 33.12% | Activity [7]: 0.81 | SC50 [8]: 42.5 µg/mL | Activity [9]: 1364.75 pg | Activity [10]: 5754.5 pg | Activity [11]: 3405.5 pg | Activity [12]: 91.8% | IC50 [13]: 27.7 µM | Activity [14]: 92.6%

CCOC(=O)COc1nc(-c2ccc3c(c2)CCCC3)cc(-c2ccc(C(C)C)cc2)c1C#N
Activity [1]: 110.54 nmol | Activity [2]: 1.05 | Activity [3]: 50.5 pg | Activity [15]: Active | Activity [4]: 18.7% | Activity [5]: 3.19 nmol | Activity [6]: 11.9% | Activity [7]: 2.36 | SC50 [8]: 81.4 µg/mL | Activity [9]: 72.45 pg | Activity [10]: 2810.66 pg | Activity [11]: 2870.5 pg | Activity [16]: Active | Activity [12]: 38.7% | IC50 [13]: > 50 µM | Activity [14]: 31.3%

CC(C)c1ccc(-c2cc(-c3ccc4c(c3)CCCC4)nc(OCC(=O)NCc3ccccc3)c2C#N)cc1
Activity [1]: 32.75 nmol | Activity [2]: 3.44 | Activity [3]: 48.15 pg | Activity [4]: 20.6% | Activity [5]: 10.19 nmol | Activity [6]: 21.7% | Activity [7]: 2.22 | SC50 [8]: 24.6 µg/mL | Activity [9]: 69.65 pg | Activity [10]: 615.33 pg | Activity [11]: 3260.2 pg | Activity [16]: Active | Activity [12]: 61.7% | IC50 [13]: 9.9 µM | Activity [14]: 20.1%

CC(C)c1ccc(-c2cc(-c3ccc4c(c3)CCCC4)nc(Cl)c2C#N)cc1
Activity [1]: 611.68 nmol | Activity [2]: 1.1 | Activity [3]: 45.39 pg | Activity [15]: inactive | Activity [4]: 28.7% | Activity [5]: 439.13 nmol | Activity [17]: 29.5% | Activity [6]: 29.5% | Activity [7]: 0.92 | SC50 [8]: > 100 µg/mL | Activity [18]: 80.1% | Activity [9]: 350.05 pg | Activity [19]: 28.7% | Activity [10]: 5110.4 pg | Activity [11]: 2870.25 pg | Activity [20]: 94.6% | Activity [12]: 94.6% | IC50 [13]: 8.4 µM | Activity [14]: 80.1%

COc1ccc(-c2cc(-c3ccc4c(c3)CCCC4)nc(NCc3ccccc3)c2C#N)cc1OC
Activity [1]: 915.9 nmol | Activity [2]: 3.54 | Activity [3]: 31.29 pg | Activity [15]: inactive | Activity [4]: 46.3% | Activity [5]: 720.91 nmol | Activity [6]: 30.2% | Activity [7]: 2.95 | SC50 [8]: 38.4 µg/mL | Activity [9]: 2460.46 pg | Activity [10]: 5520.55 pg | Activity [11]: 3010.66 pg | Activity [16]: inactive | Activity [12]: 94.7% | IC50 [13]: 4.9 µM | Activity [14]: 99.2%

CC(C)c1ccc(-c2cc(-c3ccc4c(c3)CCCC4)[nH]c(=O)c2C#N)cc1
Activity [2]: 0.92 | Activity [15]: Active | Activity [21]: 2105.3 pg | Activity [17]: 20.3% | Activity [22]: 8.51 nmol | Activity [7]: 0.75 | SC50 [8]: 85.4 µg/mL | Activity [18]: 42.7% | Activity [23]: 91.67 pg | Activity [19]: 21.4% | Activity [20]: 25.1% | Activity [16]: Active | Activity [24]: 40.13 pg | Activity [25]: 1255.6 pg | IC50 [13]: > 100 µM | Activity [26]: 32.55 nmol
